Source: ChEMBL document CHEMBL1145528, “Design and study of some novel ibuprofen derivatives with potential nootropic and neuroprotective properties” (Bioorg Med Chem, 2007)
Activity calls are given as the source filed them. The calls are words filed in the database; no cut-off is given here.

Experiments:
[1] = test system: Rattus norvegicus; experiment: Mortality rate in Fischer 344 rat at 1.6 mmol/kg, sc after 4 days; format: functional
Method in brief: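 Rats receive the compound subcutaneously at 1.6 mmol/kg once daily for 4 days. Mortality, perforating gastrointestinal ulcers, melena defecation and body weight change are recorded 24 h after the last injection.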

[2] = test system: Rattus norvegicus; experiment: Gastrointestinal toxicity in Fischer 344 rat assessed as gastrointestinal ulceration at 1.6 mmol/kg, sc after 4 days; format: functional
Method in brief: (§1)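 Rats dosed subcutaneously at 1.6 mmol/kg once daily for 4 days. Perforating gastrointestinal ulcers, melena defecation, body weight change and mortality recorded 24 h after the last injection.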

[3] = test system: Rattus norvegicus; experiment: Body weight change per 100g in Fischer 344 rat at 1.6 mmol/kg, sc after 4 days; format: functional; method in brief: as §1
[4] = test system: Liver microsomes; experiment: Inhibition of Fe(2+)/ascorbate-induced lipid peroxidation in Fischer 344 rat hepatic microsomal membranes; format: functional; conditions: Microsome
[5] = test system: Mus musculus; experiment: Anti-inflammatory activity against of FCA-induced odema in BALB/c mouse assessed as oedema inhibition at 0.30 mmol/kg, ip; format: functional
Method in brief: (§2)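 FCA (0.05 mL/paw) injected intradermally into right hind paw of mice, left paw as control. Compounds suspended in water with a few drops of Tween 80, given ip 15 min before FCA. After 3 h both hind paws excised and weighed. Oedema is paw weight increase, compared with control animals given only the vehicle. Means SEM, Student's t-test.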

[6] = test system: Mus musculus; experiment: Increase of oedema in BALB/c mouse with FCA-induced inflammation at 0.30 mmol/kg, ip; format: functional; method in brief: as §2
[7] = test system: Rattus norvegicus; experiment: Total cholesterol level in Fischer 344 rat plasma at 0.3 mmol/kg, ip after 24 hrs; format: functional
Method in brief: (§3)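 Compounds given ip at 0.3 mmol/kg 30 min later. Plasma total cholesterol, LDL-cholesterol and triglycerides measured in mg/dl and expressed as percent reduction against the hyperlipidemic control group. SD, Student's t-test.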

[8] = test system: Rattus norvegicus; experiment: LDL level in Fischer 344 rat plasma at 0.3 mmol/kg, ip after 24 hrs; format: functional; method in brief: as §3
[9] = test system: Rattus norvegicus; experiment: Triglyceride level in Fischer 344 rat plasma at 0.3 mmol/kg, ip after 24 hrs; format: functional; method in brief: as §3
[10] = biological target: T1, Acetylcholinesterase (Rattus norvegicus) (UniProt P37136); experiment: Inhibition of Fischer 344 rat brain acetylcholine esterase at 0.6 mM
T1 sequence (whole entry): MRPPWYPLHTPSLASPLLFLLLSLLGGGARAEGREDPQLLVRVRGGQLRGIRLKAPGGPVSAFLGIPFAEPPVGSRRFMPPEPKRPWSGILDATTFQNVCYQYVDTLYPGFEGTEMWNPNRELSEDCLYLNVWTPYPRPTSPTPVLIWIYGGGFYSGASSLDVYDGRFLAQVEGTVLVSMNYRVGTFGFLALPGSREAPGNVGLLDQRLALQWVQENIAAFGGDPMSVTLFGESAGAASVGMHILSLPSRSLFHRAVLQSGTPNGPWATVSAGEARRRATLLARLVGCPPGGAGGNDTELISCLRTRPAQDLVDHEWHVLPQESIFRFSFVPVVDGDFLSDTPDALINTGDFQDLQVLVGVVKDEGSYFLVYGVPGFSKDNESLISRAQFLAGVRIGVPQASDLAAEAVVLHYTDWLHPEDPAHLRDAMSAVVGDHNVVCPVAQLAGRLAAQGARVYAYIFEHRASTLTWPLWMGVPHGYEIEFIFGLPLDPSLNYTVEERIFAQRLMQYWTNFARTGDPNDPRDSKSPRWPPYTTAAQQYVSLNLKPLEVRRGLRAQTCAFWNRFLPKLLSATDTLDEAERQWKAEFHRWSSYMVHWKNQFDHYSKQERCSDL
Method in brief: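 Brains from untreated rats homogenised (20 mg/mL) in 0.1 M phosphate buffer, pH 8, as the enzyme source. Acetylthiocholine is the substrate. Activity is read colorimetrically as thiocholine reacting with dithio-bisnitrobenzoic acid and followed as a time course. Percent inhibition is taken at the end of the incubation period.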

[11] = test system: Rattus norvegicus; experiment: Decrease in total cholesterol in Fischer 344 rat plasma at 0.3 mmol/kg, ip after 24 hrs relative to control; format: functional; design: scale not given: the % may be the effect or the level left; method in brief: as §3
[12] = test system: Rattus norvegicus; experiment: Decrease in LDL level in Fischer 344 rat plasma at 0.3 mmol/kg, ip after 24 hrs relative to control; format: functional; design: scale not given: the % may be the effect or the level left; method in brief: as §3
[13] = test system: Rattus norvegicus; experiment: Decrease in triglyceride level in Fischer 344 rat plasma at 0.3 mmol/kg, ip after 24 hrs relative to control; format: functional; design: scale not given: the % may be the effect or the level left; method in brief: as §3
[14] = biological target: T2, Seed linoleate 13S-lipoxygenase-1 (Glycine max) (UniProt P08170); experiment: Inhibition of soybean lipoxygenase at 0.3 mM; design: Activity: scale not given: the % may be the effect or the level left
T2 sequence (whole entry): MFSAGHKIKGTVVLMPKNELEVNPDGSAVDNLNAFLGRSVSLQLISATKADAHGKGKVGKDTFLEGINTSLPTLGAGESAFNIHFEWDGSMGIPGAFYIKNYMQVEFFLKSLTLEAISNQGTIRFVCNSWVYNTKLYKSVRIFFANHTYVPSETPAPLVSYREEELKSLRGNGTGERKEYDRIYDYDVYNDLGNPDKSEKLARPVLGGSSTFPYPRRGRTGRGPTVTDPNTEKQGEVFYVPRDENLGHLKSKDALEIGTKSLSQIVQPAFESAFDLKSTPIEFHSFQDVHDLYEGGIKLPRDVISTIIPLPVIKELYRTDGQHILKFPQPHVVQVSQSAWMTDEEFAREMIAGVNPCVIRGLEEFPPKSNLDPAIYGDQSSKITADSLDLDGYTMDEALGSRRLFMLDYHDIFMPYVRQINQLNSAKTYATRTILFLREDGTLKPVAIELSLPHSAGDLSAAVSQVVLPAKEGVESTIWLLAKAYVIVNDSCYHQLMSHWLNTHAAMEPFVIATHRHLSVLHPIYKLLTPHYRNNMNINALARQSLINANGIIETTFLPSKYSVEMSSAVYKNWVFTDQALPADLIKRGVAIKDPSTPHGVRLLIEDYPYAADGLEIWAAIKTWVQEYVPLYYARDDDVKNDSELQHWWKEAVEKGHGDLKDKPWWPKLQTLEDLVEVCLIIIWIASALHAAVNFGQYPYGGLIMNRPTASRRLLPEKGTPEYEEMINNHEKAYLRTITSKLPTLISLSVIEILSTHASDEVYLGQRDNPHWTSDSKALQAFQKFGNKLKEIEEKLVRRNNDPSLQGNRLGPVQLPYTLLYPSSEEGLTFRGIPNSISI
Method in brief: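 Soybean lipoxygenase 250 U/mL in Tris buffer pH 9. Compounds in 60% aqueous ethanol at 0.1–0.3 mM. Reaction started with sodium linoleate 0.1 mM and followed for 7 min at 28 °C by 13-hydroperoxylinoleic acid conjugated diene absorbance at 234 nm.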

[15] = test system: Mus musculus; experiment: Anti-inflammatory activity against of FCA-induced odema in BALB/c mouse assessed as oedema inhibition at 0.15 mmol/kg, ip; format: functional; method in brief: as §2
[16] = test system: Mus musculus; experiment: Increase of oedema in BALB/c mouse with FCA-induced inflammation at 0.15 mmol/kg, ip; format: functional; method in brief: as §2
[17] = biological target: T3, Seed linoleate 13S-lipoxygenase-1 (Glycine max, UniProt P08170); experiment: Inhibition of soybean lipoxygenase after 7 mins
T3 sequence (P08170 whole entry): T2 sequence (whole entry)

Row | SMILES | Activity [4] | inhibition in vivo at 300 µmol/kg [5] [%] | Activity [6] [%] | inhibition [10] [%] | further results
1 | NCCS [CYSTEAMINE] | – | – | – | – | Activity [1]: 80%; Activity [2]: 40%; Activity [3]: -7 g
2 | O=C(O)[C@@H]1CCCN1 | inactive | – | – | – | –
3 | CC(C)Cc1ccc(C(C)C(=O)O)cc1 (stereo not drawn) [IBUPROFEN] | – | 53 | 44.6 | 20 | Activity [7]: 111 mg/dL; Activity [8]: 38 mg/dL; Activity [9]: 228 mg/dL; Activity [1]: 50%; Activity [2]: 88%; Activity [3]: -13 g; Activity [11]: 38%; Activity [12]: 32%; Activity [13]: 41%
4 | CC(C)Cc1ccc(C(C)C(=O)N2CCCC2C(=O)O)cc1 (stereo not drawn) | inactive | – | – | – | –
5 | CC(C)C(=O)N1CCCC1C(=O)O (stereo not drawn) | inactive | – | – | – | –
6 | COc1cc(C)ccc1OC(=O)[C@H]1CCCN1C(=O)C(C)C | inactive | 1 | 79.3 | – | inhibition [14]: 42%; Activity [10]: inactive
7 | CC(C)C(=O)N1CCC[C@@H]1C(=O)OCCCc1cccnc1 | inactive | 1 | 77 | – | Activity [10]: inactive
8 | CC(C)Cc1ccc(C(C)C(=O)N2CCCC2C(=O)OCCCc2cccnc2)cc1 (stereo not drawn) | – | – | – | 64 | –
9 | CC(C)Cc1ccc([C@H](C)C(=O)O)cc1 | inactive | – | – | 20 | –
10 | COc1cc(C)ccc1OC(=O)C1CCCN1C(=O)C(C)c1ccc(CC(C)C)cc1 (stereo not drawn) | inactive | 43 | 49.6 | 80 | inhibition in vivo at 150 µmol/kg [15]: 21%; Activity [16]: 67.9%; Activity [14]: 78%; IC50 [17]: 140 µM
